# Source: publication PMC4394042 (Cell reports, 2015)
# Columns and labels:
# [1] = test system: Hh signaling in Sufu-/- MEFs; assay: Gli1 and Ptc1 mRNA transcripts in Sufu-/- mouse embryonic fibroblasts; type: cell-based; settings: 10 μM, normalized to GAPDH
# Smo = Smo (Homo sapiens, UniProt Q99835); type: binding; settings: 5 nM BODIPY-cyclopamine; concentrations up to 10 μM
# PDE3A = PDE3A (Homo sapiens, UniProt Q14432); assay: PDE dose-response assay, PDE3A; type: biochemical
# [2] = test system: primary cilium of NIH3T3 cells; assay: Cilium structure and IFT88 in NIH3T3 cells; type: cell-based
# PDE4D3 = PDE4D3 (Homo sapiens, UniProt Q08499); assay: PDE dose-response assay, PDE4D3; type: biochemical
# PDE4D3, sequence (Q08499 1-673 isoform Q08499-2): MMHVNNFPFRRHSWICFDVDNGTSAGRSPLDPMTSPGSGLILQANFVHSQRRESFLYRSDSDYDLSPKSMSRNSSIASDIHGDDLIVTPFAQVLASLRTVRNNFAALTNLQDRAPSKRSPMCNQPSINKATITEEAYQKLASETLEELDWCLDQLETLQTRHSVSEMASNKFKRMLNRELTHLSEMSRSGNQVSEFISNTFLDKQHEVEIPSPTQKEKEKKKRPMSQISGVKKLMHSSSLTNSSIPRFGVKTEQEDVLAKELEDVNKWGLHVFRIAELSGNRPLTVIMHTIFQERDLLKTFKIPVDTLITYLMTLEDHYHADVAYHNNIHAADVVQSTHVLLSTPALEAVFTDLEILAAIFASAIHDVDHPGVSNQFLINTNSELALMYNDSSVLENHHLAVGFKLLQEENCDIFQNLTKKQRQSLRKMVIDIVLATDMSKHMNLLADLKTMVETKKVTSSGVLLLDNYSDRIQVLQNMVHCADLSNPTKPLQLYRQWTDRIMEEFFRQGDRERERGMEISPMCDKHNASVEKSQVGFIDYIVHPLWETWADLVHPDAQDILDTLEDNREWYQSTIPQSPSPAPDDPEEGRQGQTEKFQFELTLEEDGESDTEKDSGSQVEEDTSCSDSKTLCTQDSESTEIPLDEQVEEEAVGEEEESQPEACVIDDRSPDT
# PKA [3] = assay: Immunostaining of phospho-T197-PKA in NIH3T3 cells; type: cell-based; settings: SAG 20 nM plus 5 μM compound
# PDE11A4 = PDE11A4 (Homo sapiens, UniProt Q9HCR9); assay: PDE dose-response assay, PDE11A4; type: biochemical
# PDE11A4, sequence (Q9HCR9 whole entry, species assumed): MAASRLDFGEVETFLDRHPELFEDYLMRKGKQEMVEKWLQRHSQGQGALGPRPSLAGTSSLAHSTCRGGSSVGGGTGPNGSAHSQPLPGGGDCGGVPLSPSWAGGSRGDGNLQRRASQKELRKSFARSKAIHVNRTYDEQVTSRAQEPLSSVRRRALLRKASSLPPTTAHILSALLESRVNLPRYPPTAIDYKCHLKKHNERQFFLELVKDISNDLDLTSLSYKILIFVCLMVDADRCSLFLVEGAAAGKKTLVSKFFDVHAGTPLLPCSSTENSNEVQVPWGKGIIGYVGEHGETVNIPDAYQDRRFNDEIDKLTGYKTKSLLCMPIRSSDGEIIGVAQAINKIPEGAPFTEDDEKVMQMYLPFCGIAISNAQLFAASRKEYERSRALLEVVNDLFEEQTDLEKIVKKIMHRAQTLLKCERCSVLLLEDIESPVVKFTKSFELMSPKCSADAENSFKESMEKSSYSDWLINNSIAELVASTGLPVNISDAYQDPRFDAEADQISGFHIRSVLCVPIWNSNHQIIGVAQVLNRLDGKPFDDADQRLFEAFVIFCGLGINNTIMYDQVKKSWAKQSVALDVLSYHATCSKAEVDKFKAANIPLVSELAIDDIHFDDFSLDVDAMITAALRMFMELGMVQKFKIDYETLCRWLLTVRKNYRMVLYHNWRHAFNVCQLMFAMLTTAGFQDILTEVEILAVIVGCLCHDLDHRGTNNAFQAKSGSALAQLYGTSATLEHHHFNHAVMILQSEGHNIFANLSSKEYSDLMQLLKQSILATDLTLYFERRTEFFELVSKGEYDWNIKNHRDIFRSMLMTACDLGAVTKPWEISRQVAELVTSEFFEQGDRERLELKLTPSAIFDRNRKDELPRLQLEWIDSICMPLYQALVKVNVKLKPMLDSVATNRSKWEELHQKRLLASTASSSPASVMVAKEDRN
# [4] = test system: Hh signaling (Shh-Light2 cells); assay: Gli-Luc reporter stimulated with Smo agonist purmorphamine; type: cell-based, mouse; settings: purmorphamine 3 μM; significant starting at 0.5 μM
# PDE super-family members = assay: In vitro PDE activity screen across PDE super-family members; type: biochemical; settings: 20 μM; PDE4D3 and three other members
# [5] = test system: Hh signaling (Shh-Light2 cells); assay: Gli-luciferase reporter in Shh-Light2 cells stimulated with Shh; type: cell-based, mouse; settings: for Shh-responsive Gli-luciferase reporter activity: stimulated with Shh conditioned medium, significant starting at 1 μM
# Summary of the method: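 Mouse Shh-Light2 Gli-responsive luciferase reporter cells were stimulated with Shh conditioned medium and then treated with increasing concentrations of test compound. Luciferase output was read as relative luciferase units (RLU), n = 4 per condition, reported as mean ± SEM with p-values.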
# [6] = test system: Gli3FL to Gli3R processing; assay: Western blot of Gli3 processing in SAG-stimulated C3H10T1/2 cells; type: cell-based; settings: SAG 100 nM 24 h; Egm 10 μM, FSK 30 μM
# Summary of the method: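 C3H10T1/2 cells were left unstimulated or stimulated with SAG (100 nM, 24 h), alone or with test compound (10 μM) or forskolin (30 μM). Whole-cell lysates were immunoblotted for full-length and repressor Gli3, with α-tubulin as loading control and infrared detection; n = 3.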
# [7] = test system: Gli2 ciliary localization in MEFs; assay: Gli2 trafficking to primary cilium in SAG-stimulated MEFs; type: cell-based, mouse; settings: co-treatment SAG 20 nM and 5 μM compound
# [8] = test system: BMP (Bone Morphogenic Protein) signaling; assay: BMP developmental signaling pathway test; type: cell-based
# [9] = test system: Gli2FL nuclear accumulation; assay: Western blot of nuclear full length Gli2 in SAG-stimulated NIH3T3 cells; type: cell-based; settings: SAG 100 nM 1.5 h; Egm 10 μM, FSK 30 μM
# Summary of the method: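 NIH3T3 cells were left unstimulated or stimulated with SAG (100 nM, 1.5 h), alone or with test compound (10 μM) or forskolin (30 μM), then fractionated. Full-length Gli2 was blotted in nuclear (Lamin-A/C control, n = 4) and whole-cell (α-tubulin control, n = 2) fractions. Output was the ratio of normalized nuclear to normalized whole-cell Gli2.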
# [10] = test system: Gli2-driven Gli-Luc activity; assay: Gli-Luc activity in cells transiently overexpressing Gli2; type: cell-based; settings: transient Gli2 overexpression
# PKA [11] = assay: Western blot of phospho-T197-PKA in NIH3T3 whole cell lysates; type: cell-based; settings: SAG 20 nM plus 5 μM compound
# Summary of the method: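 NIH3T3 cells were left unstimulated or treated with SAG (20 nM), with or without test compound (5 μM). Whole-cell lysates were immunoblotted for phospho-T197 PKA catalytic subunit, with α-tubulin as loading control.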
# 442 kinases = assay: Counter-screen, kinase panel
# [12] = test system: PDE4D3-induced Hh signaling (Shh-Light2 cells); assay: Hh reporter activity in Shh-Light2 cells transfected with PDE4D3; type: cell-based, mouse; settings: 5 μM
# Summary of the method: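 Hh reporter cells were transiently transfected with wild-type PDE4D3, dominant-negative PDE4D3 or empty pCS2 vector as control. Wild-type transfectants received 5 μM test compound. Reporter activity is reported as mean ± SEM and compared with vector control or untreated wild-type transfectants.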
# [13] = test system: Hh-target gene Patched (Ptc)-1 expression; assay: Whole-mount in situ hybridization for Ptc1 in zebrafish embryos; type: in vivo; settings: 1 μM; 12 hpf and 48 hpf
# PDE10A2 = PDE10A2 (Homo sapiens, UniProt Q9Y233); assay: PDE dose-response assay, PDE10A2; type: biochemical
# PDE10A2, sequence (Q9Y233 267-1055, species assumed): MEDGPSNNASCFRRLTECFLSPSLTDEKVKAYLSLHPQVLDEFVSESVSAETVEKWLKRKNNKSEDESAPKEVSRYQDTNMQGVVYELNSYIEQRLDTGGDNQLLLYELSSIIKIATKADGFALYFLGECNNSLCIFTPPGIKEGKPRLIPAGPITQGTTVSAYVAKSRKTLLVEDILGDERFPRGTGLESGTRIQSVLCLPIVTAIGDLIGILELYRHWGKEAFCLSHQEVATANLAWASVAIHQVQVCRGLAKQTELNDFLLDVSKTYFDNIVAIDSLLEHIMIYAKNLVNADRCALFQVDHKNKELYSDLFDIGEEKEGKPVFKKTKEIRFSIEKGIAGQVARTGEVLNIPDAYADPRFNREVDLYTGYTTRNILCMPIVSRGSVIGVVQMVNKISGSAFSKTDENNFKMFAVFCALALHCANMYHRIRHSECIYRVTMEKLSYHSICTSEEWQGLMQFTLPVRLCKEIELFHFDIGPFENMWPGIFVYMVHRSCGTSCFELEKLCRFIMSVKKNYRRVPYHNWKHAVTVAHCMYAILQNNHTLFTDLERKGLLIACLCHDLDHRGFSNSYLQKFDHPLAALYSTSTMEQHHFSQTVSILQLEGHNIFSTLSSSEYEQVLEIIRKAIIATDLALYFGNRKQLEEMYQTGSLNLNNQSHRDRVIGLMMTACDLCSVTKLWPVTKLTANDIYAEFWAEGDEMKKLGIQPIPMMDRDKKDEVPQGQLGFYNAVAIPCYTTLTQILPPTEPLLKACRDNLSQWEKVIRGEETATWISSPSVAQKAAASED
# 21 phosphatases = assay: Counter-screen, phosphatase panel
# PDE3A, sequence (Q14432 whole entry, species assumed): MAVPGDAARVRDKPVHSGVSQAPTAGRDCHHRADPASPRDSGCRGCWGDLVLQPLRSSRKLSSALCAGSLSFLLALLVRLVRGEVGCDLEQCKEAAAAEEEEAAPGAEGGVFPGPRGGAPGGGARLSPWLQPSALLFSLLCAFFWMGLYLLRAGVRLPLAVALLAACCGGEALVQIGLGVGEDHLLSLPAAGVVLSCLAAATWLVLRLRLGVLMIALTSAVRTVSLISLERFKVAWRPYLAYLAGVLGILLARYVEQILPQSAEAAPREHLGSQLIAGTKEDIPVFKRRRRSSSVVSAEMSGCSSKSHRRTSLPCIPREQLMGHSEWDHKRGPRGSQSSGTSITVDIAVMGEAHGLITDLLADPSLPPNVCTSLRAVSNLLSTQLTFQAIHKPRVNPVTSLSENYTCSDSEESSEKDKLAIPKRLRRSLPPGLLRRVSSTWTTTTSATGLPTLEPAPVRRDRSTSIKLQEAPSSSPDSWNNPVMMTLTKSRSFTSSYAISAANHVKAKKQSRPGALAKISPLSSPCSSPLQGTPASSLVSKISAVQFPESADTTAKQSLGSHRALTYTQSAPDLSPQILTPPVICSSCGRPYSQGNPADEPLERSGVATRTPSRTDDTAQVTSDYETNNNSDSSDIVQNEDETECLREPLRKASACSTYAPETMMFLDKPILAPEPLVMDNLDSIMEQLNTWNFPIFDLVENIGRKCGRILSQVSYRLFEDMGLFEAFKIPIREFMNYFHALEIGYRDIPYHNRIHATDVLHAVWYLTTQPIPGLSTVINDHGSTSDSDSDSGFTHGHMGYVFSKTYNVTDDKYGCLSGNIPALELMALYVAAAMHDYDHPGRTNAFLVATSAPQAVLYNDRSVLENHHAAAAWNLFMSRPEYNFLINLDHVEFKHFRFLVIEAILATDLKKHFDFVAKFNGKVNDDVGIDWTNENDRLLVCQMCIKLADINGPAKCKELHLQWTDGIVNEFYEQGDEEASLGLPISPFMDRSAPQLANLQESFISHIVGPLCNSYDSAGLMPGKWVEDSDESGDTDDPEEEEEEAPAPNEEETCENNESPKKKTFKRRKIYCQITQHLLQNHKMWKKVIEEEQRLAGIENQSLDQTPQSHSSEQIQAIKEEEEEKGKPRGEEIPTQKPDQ
# Smo, sequence (Q99835 28-787): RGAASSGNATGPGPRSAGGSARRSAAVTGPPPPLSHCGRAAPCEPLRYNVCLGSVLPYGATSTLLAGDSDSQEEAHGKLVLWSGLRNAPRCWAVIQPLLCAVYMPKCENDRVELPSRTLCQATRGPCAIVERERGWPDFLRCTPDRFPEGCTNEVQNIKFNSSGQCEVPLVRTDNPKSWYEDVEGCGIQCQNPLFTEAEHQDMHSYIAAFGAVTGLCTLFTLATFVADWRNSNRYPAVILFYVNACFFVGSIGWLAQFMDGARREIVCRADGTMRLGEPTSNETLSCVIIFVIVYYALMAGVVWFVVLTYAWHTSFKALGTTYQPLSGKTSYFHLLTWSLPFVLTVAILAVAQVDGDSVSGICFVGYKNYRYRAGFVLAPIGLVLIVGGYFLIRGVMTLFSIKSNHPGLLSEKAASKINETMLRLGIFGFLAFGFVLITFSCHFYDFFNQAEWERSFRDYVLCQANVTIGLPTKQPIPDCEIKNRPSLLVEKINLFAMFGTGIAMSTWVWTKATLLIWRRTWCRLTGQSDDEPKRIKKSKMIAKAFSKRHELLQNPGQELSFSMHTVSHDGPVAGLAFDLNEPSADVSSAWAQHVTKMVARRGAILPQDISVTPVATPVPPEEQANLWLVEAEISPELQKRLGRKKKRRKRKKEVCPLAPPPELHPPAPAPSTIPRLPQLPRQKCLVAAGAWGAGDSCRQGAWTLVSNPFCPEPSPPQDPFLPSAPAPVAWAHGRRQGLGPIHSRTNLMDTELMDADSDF
smiles,measurement,setting,value
"CC1=C2C[C@H]3[C@@H](CC=C4C[C@@H](O)CC[C@@]43C)[C@@H]2CC[C@]12O[C@@H]1C[C@H](C)CN[C@H]1[C@H]2C [cyclopamine, reference compound]",Gli1 transcription level,[1],no inhibition
same,Ptc1 transcription level,[1],no inhibition
"C=C(C)Cn1c(SCC(=O)c2cccs2)nc2sc3c(c2c1=O)CCCC3 [eggmanone, 3-(2-methylallyl)-2-((2-oxo-2-(thiophen-2-yl)ethyl)thio)-5,6,7,8-tetrahydrobenzo[4,5]thieno[2,3-d]pyrimidine-4(3H)-one]",competition for Smo binding with BODIPY-cyclopamine,Smo,failed to compete
same,IC50,PDE3A,3 µM
same,ciliary transport protein IFT88,[2],remained intact
same,cilium structure (Arl13b staining),[2],unaffected
same,IC50,PDE4D3,72 nM
same,selectivity for PDE4D3 over other PDEs,"PDE4D3; versus PDE3A, PDE10A2, PDE11A4",40- to 50 fold
same,phospho-T197-PKA at base of primary cilium / basal body,PKA [3],significant increase in PKA activity at the base of the primary cilium
same,IC50,PDE11A4,4.08 µM
same,purmorphamine-induced Gli-Luc reporter activity,[4],inhibited purmorphamine-induced (3 μM) Gli-Luc reporter activity in a dose-dependent manner
same,inhibition of PDE activity,PDE super-family members,≥ 50%
same,Shh-responsive Gli-luciferase reporter activity,[5],inhibited Hh-inducible Gli-responsive luciferase (Gli-Luc) activity in a dose-dependent manner
same,Gli3R formation,[6],restored Gli3R formation
same,Gli2 localization to primary cilium,[7],properly localized to the proximal tip of the cilium
same,Gli1 transcription level,[1],significantly reduced
same,Ptc1 transcription level,[1],significantly reduced
same,effect on BMP signaling,[8],not perturbed
same,nuclear accumulation of Gli2FL,[9],inhibited
same,Gli-Luc activity in cells overexpressing Gli2,[10],retained Gli-Luc activity
same,p-PKA levels in whole cell lysates,PKA [11],no significant increase
same,inhibition of kinases in panel,442 kinases,≤ 50%
same,Hh reporter activity induced by wild type PDE4D3 overexpression,[12],abolished
same,"Ptc1 expression in adaxial cells, pectoral fin fields and somites",[13],abrogation of the Hh-target gene Patched (Ptc)-1 expression
same,IC50,PDE10A2,3.05 µM
same,inhibition of phosphatases in panel,21 phosphatases,≤ 50%
"C=C[C@@]1(C)CC(=O)[C@]2(O)[C@@]3(C)[C@@H](O)CCC(C)(C)[C@@H]3[C@H](O)[C@H](OC(C)=O)[C@@]2(C)O1 [forskolin, reference compound]",Gli3R formation,[6],restored Gli3R formation
same,nuclear accumulation of Gli2FL,[9],inhibited
COc1ccc(C2CNC(=O)C2)cc1OC1CCCC1 (stereo not drawn) [rolipram],potency in Gli-Luc reporter assay relative to eggmanone,[5]; stimulated with Shh,lower potency than eggmanone
same,Shh-responsive Gli-luciferase reporter activity,[5],did reduce Hh signaling levels
